Experimental data: article PMC10441411 (bioRxiv, 2023)
Peptide text beside a SMILES is read from it. * marks the point of attachment. Cbz = O=C(OCc1ccccc1)*

Assays:
[1] = molecular target: NR4A1 (Homo sapiens, UniProt P22736); assay: NR4A1 degradation in human cell lines by immunoblotting; type: cell-based; settings: CHL-1 cells
Method in brief: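 CHL-1 and A375 human melanoma cells were grown in DMEM with 10% FBS and penicillin/streptomycin. Screening used 250 nM test compound for 16 h, read by immunoblot plus densitometry (n=2). A 16 h dose series gave the 50% degradation concentration. For pathway tests, CHL-1 were pretreated 10 min with 0.5 μM MG132 or 10 μM VHL 032, then exposed 16 h to DMSO or 500 nM. Lysates were made in RIPA with DTT.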

[2] = molecular target: NR4A1; settings: read-out: binding affinity of celastrol to NR4A1 (Kd); cited from earlier work
[3] = test system: NR4A1 mRNA; assay: NR4A1 mRNA by qPCR in CHL-1 cells; type: cell-based, human; settings: 500 nM, time course, ACTB control
[4] = test system: MC38 colon adenocarcinoma; assay: MC38 colon cancer syngeneic tumor growth; type: in vivo, mouse; settings: WT mice; 1.8 mg/kg NR-V04 or 0.75 mg/kg celastrol i.p. twice a week from day 7
Method in brief: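 Mouse MC38 or Yummer1.7 cells (5 × 10^5) in PBS injected s.c. into 7–9-week-old WT or NSG hosts. Dosing started day 7 once tumors were palpable: test compound 1.8 mg/kg i.p. twice weekly, with celastrol 0.75 mg/kg (1.67 μmol/kg) in MC38 only. Vehicle was 50% phosal PG/45% miglyol 810N/5% polysorbate 80. Tumors were grown to 2 cm diameter endpoint.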

[5] = test system: B16F10 melanoma; assay: B16F10 melanoma syngeneic tumor growth; type: in vivo, mouse; settings: WT mice; 1.8 mg/kg NR-V04 or 0.75 mg/kg celastrol i.p. twice a week from day 7

NR4A1 (Homo sapiens, UniProt P22736), sequence (P22736 whole entry): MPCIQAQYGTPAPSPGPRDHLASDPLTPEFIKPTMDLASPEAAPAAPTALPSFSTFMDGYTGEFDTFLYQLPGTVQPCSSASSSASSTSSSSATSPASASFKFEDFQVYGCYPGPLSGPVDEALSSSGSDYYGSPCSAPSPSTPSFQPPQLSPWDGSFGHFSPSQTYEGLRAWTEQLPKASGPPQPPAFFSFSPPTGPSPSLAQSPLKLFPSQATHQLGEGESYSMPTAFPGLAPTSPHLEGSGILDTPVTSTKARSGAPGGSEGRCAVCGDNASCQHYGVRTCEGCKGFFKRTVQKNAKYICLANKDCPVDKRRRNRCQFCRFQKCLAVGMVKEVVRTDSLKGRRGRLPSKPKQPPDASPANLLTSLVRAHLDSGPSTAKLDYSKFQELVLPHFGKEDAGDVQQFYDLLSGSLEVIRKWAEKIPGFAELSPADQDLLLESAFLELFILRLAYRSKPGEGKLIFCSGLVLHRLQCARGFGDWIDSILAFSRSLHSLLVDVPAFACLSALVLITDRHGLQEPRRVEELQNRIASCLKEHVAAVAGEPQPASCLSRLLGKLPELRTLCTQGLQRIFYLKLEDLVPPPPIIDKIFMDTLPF

Question: With `CC1=C(O)C(=O)C=C2C1=CC=C1[C@@]2(C)CC[C@@]2(C)[C@@H]3C[C@](C)(C(=O)O)CC[C@]3(C)CC[C@]12C` [celastrol] as the compound, how does the “NR4A1 protein level, initial screening” value ([1]; 250 nM, 16 hours, immunoblotting and densitometry) read?
Answer: The value was “did not alter”.

Question: And the NR4A1 protein level ([1]; 16 hours, dose series)?
Answer: Its NR4A1 protein level is “did not change”.

Question: And the Kd [2]?
Answer: Its Kd is 290 nM.

Question: What about the “NR4A1 mRNA level” value [3] of the same compound?
Answer: Its value is “increase in NR4A1 mRNA levels after 2 hrs”.

Question: What about the “tumor growth, MC38 model” value [4] of the same compound?
Answer: Its value is “failed to inhibit tumor growth”.

Question: And the “tumor growth, B16F10 melanoma” value [5]?
Answer: The value was “increased growth”.

Question: For `CC(=O)N[C@H](C(=O)N1C[C@H](O)C[C@H]1C(=O)NCc1ccc(-c2scnc2C)cc1)C(C)(C)C` [VHL-032], which “effect of pretreatment on NR-V04-induced degradation of NR4A1” value ([1]; 10 μM VHL 032 10 minutes, then 500 nM NR-V04 16 hours) is on record?
Answer: The value was “prevented”.

Question: Which “effect of pretreatment on NR-V04-reduced NR4A1 protein level” value ([1]; 0.5 μM MG132 10 minutes, then 500 nM NR-V04 16 hours) does the source give for `CC(C)C[C@@H](C=O)NC(=O)[C@H](CC(C)C)NC(=O)[C@H](CC(C)C)NC(=O)OCc1ccccc1` [MG132] (Cbz-Leu-Leu-Leu-aldehyde) here?
Answer: Its value is “effectively rescued”.
